{"source": "ChEMBL document CHEMBL1149278", "about": "“Synthesis and structure-activity relationship studies for hydantoins and analogues as voltage-gated sodium channel ligands” (J Med Chem, 2004)", "assay": "Displacement of [3H]BTX-B from voltage gated sodium channel in rat cerebral cortex synaptoneurosomes", "assay_type": "tissue-based", "procedure,_shortened": "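Rat cerebral cortex synaptoneurosomes (~1 mg protein), stored frozen at –70 °C, thawed and resuspended in HEPES incubation buffer. […] Filtration assay; nonspecific binding defined with 300 μM veratridine. Triplicates, DPH control run alongside. IC50 by Probit analysis, using only points with 10–90% inhibition.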"}
{"smiles": "CCC1(c2ccccc2)NC(=O)N(S(=O)(=O)c2ccc(C)cc2)C1=O", "note": "(stereo not given)", "values": [{"measurement": "IC50", "value": 51, "unit": "µM"}]}
{"smiles": "CCC1(c2ccccc2)NC(=O)N(CN2CCN(C(c3ccccc3)c3ccccc3)CC2)C1=O", "note": "(stereo not given)", "values": [{"measurement": "IC50", "value": 3.3, "unit": "µM"}]}
{"smiles": "CCCCCC(O)(C(=O)O)c1ccccc1", "note": "(stereo not given)", "values": [{"measurement": "IC50", "value": "> 500", "unit": "µM"}]}
{"smiles": "CCCCC1(c2ccccc2)NC(=O)NC1=O", "note": "(stereo not given)", "values": [{"measurement": "IC50", "value": 103, "unit": "µM"}]}
{"smiles": "CC(O)(C(=O)N1CCN(C(c2ccccc2)c2ccccc2)CC1)c1ccccc1", "note": "(stereo not given)", "values": [{"measurement": "IC50", "value": 6.3, "unit": "µM"}]}
{"smiles": "CCCCCCCC(O)(C(N)=O)c1ccccc1", "note": "(stereo not given)", "values": [{"measurement": "IC50", "value": 9, "unit": "µM"}]}
{"smiles": "CCCCCC(O)(C(=O)NCCCc1ccccc1)c1ccccc1", "note": "(stereo not given)", "values": [{"measurement": "IC50", "value": 2.5, "unit": "µM"}]}
{"smiles": "CCCCCCCCCC1(c2ccccc2)NC(=O)NC1=O", "note": "(stereo not given)", "values": [{"measurement": "IC50", "value": 5, "unit": "µM"}]}
{"smiles": "CCCCCCCC1(c2ccccc2)NC(=O)N(CN2CCN(C(c3ccccc3)c3ccccc3)CC2)C1=O", "note": "(stereo not given)", "values": [{"measurement": "IC50", "value": 2.2, "unit": "µM"}]}
{"smiles": "O=C1NC(c2ccccc2)(c2ccccc2)C(=O)N1CN1CCN(C(c2ccccc2)c2ccccc2)CC1", "values": [{"measurement": "IC50", "value": 4.5, "unit": "µM"}]}
{"smiles": "CCCCCC1(c2ccccc2)NC(=O)N(CN2CCN(C(c3ccccc3)c3ccccc3)CC2)C1=O", "note": "(stereo not given)", "values": [{"measurement": "IC50", "value": 1.3, "unit": "µM"}]}
{"smiles": "CCCCCC1(c2ccccc2)NC(=O)N(S(C)(=O)=O)C1=O", "note": "(stereo not given)", "values": [{"measurement": "IC50", "value": 112, "unit": "µM"}]}
{"smiles": "CCC(O)(C(=O)NCCCc1ccccc1)c1ccccc1", "note": "(stereo not given)", "values": [{"measurement": "IC50", "value": 8.2, "unit": "µM"}]}
{"smiles": "CCC(N)(C(=O)O)c1ccccc1", "note": "(stereo not given)", "values": [{"measurement": "IC50", "value": "> 500", "unit": "µM"}]}
{"smiles": "O=C1NC(c2ccccc2)(c2ccccc2)C(=O)N1CCN1CCN(C(c2ccccc2)c2ccccc2)CC1", "values": [{"measurement": "IC50", "value": 0.22, "unit": "µM"}]}
{"smiles": "CCC(O)(C(=O)O)c1ccccc1", "note": "(stereo not given)", "values": [{"measurement": "IC50", "value": "> 500", "unit": "µM"}]}
{"smiles": "CCCCCCCCCC1(c2ccccc2)NC(=O)N(S(C)(=O)=O)C1=O", "note": "(stereo not given)", "values": [{"measurement": "IC50", "value": 11, "unit": "µM"}]}
{"smiles": "CCCCCCCCCC1(c2ccccc2)OC(=O)NC1=O", "note": "(stereo not given)", "values": [{"measurement": "IC50", "value": 11, "unit": "µM"}]}
{"smiles": "CCCC1(c2ccccc2)NC(=O)N(S(C)(=O)=O)C1=O", "note": "(stereo not given)", "values": [{"measurement": "IC50", "value": 500, "unit": "µM"}]}
{"smiles": "CCC1(c2ccccc2)NC(=O)N(CCN2CCN(C(c3ccccc3)c3ccccc3)CC2)C1=O", "note": "(stereo not given)", "values": [{"measurement": "IC50", "value": 1.1, "unit": "µM"}]}
{"smiles": "CCCCCC1(c2ccccc2)OC(=O)NC1=O", "note": "(stereo not given)", "values": [{"measurement": "IC50", "value": 112, "unit": "µM"}]}
{"smiles": "CCC1(c2ccccc2)NC(=O)NC1=O", "note": "(stereo not given)", "values": [{"measurement": "IC50", "value": "> 200", "unit": "µM"}]}
{"smiles": "CCCC(O)(C(N)=O)c1ccccc1", "note": "(stereo not given)", "values": [{"measurement": "IC50", "value": 500, "unit": "µM"}]}
{"smiles": "CCC1(c2ccccc2)NC(=O)N(S(C)(=O)=O)C1=O", "note": "(stereo not given)", "values": [{"measurement": "IC50", "value": "> 500", "unit": "µM"}]}
{"smiles": "CCCC1(c2ccccc2)OC(=O)NC1=O", "note": "(stereo not given)", "values": [{"measurement": "IC50", "value": 448, "unit": "µM"}]}
{"smiles": "CCCC(O)(C(=O)O)c1ccccc1", "note": "(stereo not given)", "values": [{"measurement": "IC50", "value": "> 500", "unit": "µM"}]}
{"smiles": "CCOC(=O)C(O)(CC)c1ccccc1", "note": "(stereo not given)", "values": [{"measurement": "IC50", "value": "> 200", "unit": "µM"}]}
{"smiles": "CCCC1(c2ccccc2)NC(=O)NC1=O", "note": "(stereo not given)", "values": [{"measurement": "IC50", "value": 162, "unit": "µM"}]}
{"smiles": "CCCCCCCC1(c2ccccc2)NC(=O)N(S(C)(=O)=O)C1=O", "note": "(stereo not given)", "values": [{"measurement": "IC50", "value": 13, "unit": "µM"}]}
{"smiles": "CCCCCCCCCC1(c2ccccc2)NC(=O)N(Cc2ccccc2)C1=O", "note": "(stereo not given)", "values": [{"measurement": "IC50", "value": 5.1, "unit": "µM"}]}
{"smiles": "CCCCCC(O)(C(N)=O)c1ccccc1", "note": "(stereo not given)", "values": [{"measurement": "IC50", "value": 178, "unit": "µM"}]}
{"smiles": "CCCCCC(O)(C(=O)N1CCN(C(c2ccccc2)c2ccccc2)CC1)c1ccccc1", "note": "(stereo not given)", "values": [{"measurement": "IC50", "value": 4.8, "unit": "µM"}]}
{"smiles": "CCCCCCCC1(c2ccccc2)OC(=O)NC1=O", "note": "(stereo not given)", "values": [{"measurement": "IC50", "value": 30, "unit": "µM"}]}
{"smiles": "CCC(O)(C(N)=O)c1ccccc1", "note": "(stereo not given)", "values": [{"measurement": "IC50", "value": "> 500", "unit": "µM"}]}
{"smiles": "CCCCCCCCCC(O)(C(N)=O)c1ccccc1", "note": "(stereo not given)", "values": [{"measurement": "IC50", "value": 6.5, "unit": "µM"}]}
{"smiles": "CCCCCCCCCC(O)(C(=O)O)c1ccccc1", "note": "(stereo not given)", "values": [{"measurement": "IC50", "value": 84, "unit": "µM"}]}
{"smiles": "CCCCCC1(c2ccccc2)NC(=O)NC1=O", "note": "(stereo not given)", "values": [{"measurement": "IC50", "value": 39, "unit": "µM"}]}
{"smiles": "CCCCCCCC(O)(C(=O)OCC)c1ccccc1", "note": "(stereo not given)", "values": [{"measurement": "IC50", "value": 36, "unit": "µM"}]}
{"smiles": "CC(O)(C(N)=O)c1ccccc1", "note": "(stereo not given) [ATROLACTAMIDE]", "values": [{"measurement": "IC50", "value": "> 500", "unit": "µM"}]}
{"smiles": "CCC(OCCCc1ccccc1)(C(=O)NCCCc1ccccc1)c1ccccc1", "note": "(stereo not given)", "values": [{"measurement": "IC50", "value": 4.3, "unit": "µM"}]}
{"smiles": "CCCCCCCC(N)(C(=O)O)c1ccccc1", "note": "(stereo not given)", "values": [{"measurement": "IC50", "value": 300, "unit": "µM"}]}
{"smiles": "CCCCCC1(c2ccccc2)NC(=O)N(Cc2ccccc2)C1=O", "note": "(stereo not given)", "values": [{"measurement": "IC50", "value": 6.9, "unit": "µM"}]}
{"smiles": "CCC(O)(C(=O)NCCc1ccccc1)c1ccccc1", "note": "(stereo not given)", "values": [{"measurement": "IC50", "value": 30, "unit": "µM"}]}
{"smiles": "CCCCCC(O)(C(=O)NCCC(c1ccccc1)c1ccccc1)c1ccccc1", "note": "(stereo not given)", "values": [{"measurement": "IC50", "value": 5.3, "unit": "µM"}]}
{"smiles": "CCCCCCCCCC(N)(C(=O)O)c1ccccc1", "note": "(stereo not given)", "values": [{"measurement": "IC50", "value": 274, "unit": "µM"}]}
{"smiles": "CCC(O)(C(=O)NCCC(c1ccccc1)c1ccccc1)c1ccccc1", "note": "(stereo not given)", "values": [{"measurement": "IC50", "value": 35, "unit": "µM"}]}
{"smiles": "CCCCCC(N)(C(=O)O)c1ccccc1", "note": "(stereo not given)", "values": [{"measurement": "IC50", "value": "> 500", "unit": "µM"}]}
{"smiles": "CCCCCCCC(O)(C(=O)O)c1ccccc1", "note": "(stereo not given)", "values": [{"measurement": "IC50", "value": "> 500", "unit": "µM"}]}
{"smiles": "CCCCCC(O)(C(=O)NCCc1ccccc1)c1ccccc1", "note": "(stereo not given)", "values": [{"measurement": "IC50", "value": 5, "unit": "µM"}]}
{"smiles": "CCCCCCCC1(c2ccccc2)NC(=O)NC1=O", "note": "(stereo not given)", "values": [{"measurement": "IC50", "value": 5, "unit": "µM"}]}
